High-throughput results (PubChem BioAssay)
This is a sample that favours compounds with a hit; in the whole collection about 3.4% have one here.
MEKK2mut PB1 HTS: signal of MEK5 binding to mutant human MEKK2 PB1 domain. 0.35% of 290,000 active. percent response, % at 10 µM. bead flow cytometry, Alexa488-MEK5 binding to MEKK2 mutant. AID 1530; in the data active = percent response above about 24%, passing the limit was not always enough
MEKK2 WT-MEK5: raises or lowers MEK5 binding to wildtype human MEKK2 PB1 domain. AID 1531. 1.1% of 290,000 active. binding response (% of control), % at 10 µM. bead flow cytometry, Alexa488-MEK5 binding to MEKK2 WT; actives lie on both sides. Q9Y2U5; in the data active = binding response below about 67% or above about 130%
IMP-1 inh-1: blocks Pseudomonas aeruginosa IMP-1 metallo-beta-lactamase. purified IMP-1, nitrocefin hydrolysis, epi-absorbance fluorescence. inhibition, % at 5.6 µM. 0.45% of 290,000 active;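 active = inhibition above the mean plus 3 SD of all compounds in the same screening run, cut at about 4.5% in these data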;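 also: 0% = IMP-1 with DMSO and 100% = DMSO wells lacking enzyme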
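System – purified recombinant IMP-1 beta-lactamase · Input – IMP-1 dispensed at 0.2 nM · Timing – 15 min preincubation plus 25 min reaction at 25 °C · Signal – Epi-absorbance fluorescence, 480 nm excitation, 530 nm emission · Measure – percent IMP-1 inhibition derived from blank-referenced optical density · Controls – Enzyme-plus-DMSO low control, enzyme-free DMSO high control · Replication – singlicate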
MEKK3 PB1 HTS: MEKK3-MEK5 PB1 interaction, increase or decrease; Q99759; bead-based flow cytometry, Alexa488-MEK5 binding to MEKK3; actives lie on both sides; 0 = blocked by unlabeled MEK5, 100 = vehicle; binding response (% of control), % at 10 µM; 1.4% of 290,000 active;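 active = binding response more than 3 SD above or below the average of its plate-row segment, actives on both sides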;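 also: Alexa488 bead fluorescence after subtracting the streptavidin-only scavenger bead signal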
Target sequence (Q99759 whole entry, looked up): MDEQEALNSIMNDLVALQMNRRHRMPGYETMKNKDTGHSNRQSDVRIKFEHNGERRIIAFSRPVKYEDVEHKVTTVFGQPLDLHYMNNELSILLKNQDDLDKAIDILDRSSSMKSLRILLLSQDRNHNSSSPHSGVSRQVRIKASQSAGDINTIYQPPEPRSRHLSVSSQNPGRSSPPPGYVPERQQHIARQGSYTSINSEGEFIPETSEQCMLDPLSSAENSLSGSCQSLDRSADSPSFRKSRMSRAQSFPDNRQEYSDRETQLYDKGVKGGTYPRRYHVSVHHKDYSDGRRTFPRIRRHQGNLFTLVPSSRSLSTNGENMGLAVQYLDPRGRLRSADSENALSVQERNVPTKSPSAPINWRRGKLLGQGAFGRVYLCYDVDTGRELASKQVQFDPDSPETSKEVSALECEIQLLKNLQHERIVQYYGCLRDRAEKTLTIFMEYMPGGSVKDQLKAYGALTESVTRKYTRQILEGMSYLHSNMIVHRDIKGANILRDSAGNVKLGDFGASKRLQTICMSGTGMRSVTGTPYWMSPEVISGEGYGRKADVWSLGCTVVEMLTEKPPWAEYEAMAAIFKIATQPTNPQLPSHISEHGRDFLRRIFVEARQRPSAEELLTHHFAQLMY
VIM-2 inhibitor: blocks Pseudomonas aeruginosa VIM-2 metallo-beta-lactamase | 0.89% of 290,000 active | purified VIM-2, nitrocefin hydrolysis, epi-absorbance fluorescence | inhibition, % at 5.6 µM;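 active = inhibition above the mean of all tested compounds plus 3 SD, cutoff set per screening run, cut at about 7.5% in these data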;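 also: red hydrolysis product quenches plate fluorescence so inhibitors raise well fluorescence; 0% = enzyme with DMSO and 100% = DMSO without enzyme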
IMP-1 inh-2: blocks IMP-1 metallo-beta-lactamase in VIM-2 selectivity screen | shares compounds with VIM-2 inhibitor | purified IMP-1, nitrocefin hydrolysis, epi-absorbance fluorescence | inhibition, % at 5.6 µM | 1,300 tested, under 10 active | AID 1856; call rule not given here;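 also: 0% = enzyme with vehicle and 100% = vehicle without enzyme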
VIM-2 FRET ctr: counter-screen for VIM-2 inhibitors: epi-absorbance artifacts via FRET. 23% of 1,300 active. shares compounds with VIM-2 inhibitor. inhibition, % at 5.6 µM. AID 1857. purified VIM-2, CCF2 FRET substrate hydrolysis;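 active = inhibition above the mean of all tested compounds plus 3 SD, cut at about 19% in these data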;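 also: 0% = VIM-2 plus DMSO and 100% = no enzyme wells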
TEM-1 inh: blocks E. coli TEM-1 beta-lactamase in VIM-2 selectivity screen; shares compounds with VIM-2 inhibitor; Purified TEM-1, nitrocefin hydrolysis, epi-absorbance fluorescence; inhibition, % at 5.6 µM; 3% of 1,300 active; AID 1866;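 active = inhibition above that campaign's mean inhibition plus 3 SD, cut at about 0.46% in these data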;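 also: 0% = TEM-1 with DMSO and 100% = TEM-1 with 100 µM potassium clavulanate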
VIM-2 confirm 2: confirmation of P. aeruginosa VIM-2 metallo-beta-lactamase inhibitors; shares compounds with VIM-2 inhibitor; purified VIM-2, nitrocefin hydrolysis, epi-absorbance; inhibition, % at 5.6 µM; 96% of 1,300 active; AID 2187;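 active = inhibition of the VIM-2 beta-lactamase enzyme above about 11% from the earlier first-round screen, limit read from the data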;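 also: 0% = VIM-2 with DMSO and 100% = buffer wells without enzyme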
The depositor's hits bear a star; x = not tested or not shown; [ ] = remark or other dose.

SMILES	MEKK2mut PB1 HTS	MEKK2 WT-MEK5	IMP-1 inh-1	MEKK3 PB1 HTS	VIM-2 inhibitor	IMP-1 inh-2	VIM-2 FRET ctr	TEM-1 inh	VIM-2 confirm 2
O=C1c2ccccc2-c2onc3c(N4CCN(CCO)CC4)cc(N4CCN(C(=O)c5ccco5)CC4)c1c23	3.0	85.0	1.0	81.0*[inhibitor]	14.3*	-2.2	-10.2	-10.8	18.4*
Cc1ccc(S(=O)(=O)N2CCN(C(=O)C(F)(F)F)C2c2ccc(N(C)C)cc2)cc1 (stereo not drawn)	-3.0	98.0	-2.7	99.0	-2.7	x	x	x	x
O=C1c2ccccc2-c2onc3ccc(N4CCCC4)c1c23	-2.0	80.0	2.3	79.0	13.5*	4.4	4.2	2.9*	24.7*
CCc1cc2c(=O)n(Cc3ccco3)c(SCC(=O)NCC3CCCO3)nc2s1 (stereo not drawn)	-6.0	99.0	-2.5	102.0	1.1	x	x	x	x
C=CCN(C(=O)c1cccc(S(=O)(=O)N2CCN(C)CC2)c1)c1nc(-c2ccccc2)cs1	19.0	116.0	-2.9	109.0	-0.9	x	x	x	x
C=C1CSc2nc(=O)c3c4c(sc3n21)CCCC4	6.0	99.0	-1.8	102.0	13.6*	-2.9	-1.1	-7.1	32.7*
N#Cc1nc(-c2ccccc2)oc1NCCCn1ccnc1	-7.0	93.0	-4.9	96.0	25.8*	-3.2	-11.4	-5.6	45.1*
COc1ccc(C2C(C(=O)c3cccs3)=C(O)C(=O)N2c2nnc(C)s2)cc1OC (stereo not drawn)	3.0	94.0	0.6	102.0	26.9*	3.4	-12.0	5.5*	8.8*
COCCNc1cc(C)c(C#N)c2nc3ccccc3n12	8.0	107.0	-0.4	104.0	26.2*	-2.9	-9.5	-6.3	39.5*
COc1ccccc1-c1cc(C2CC2)nc(N)c1C#N	10.0	115.0	1.7	113.0	0.3	x	x	x	x
Cc1ccc(C(=O)NCCCNC(=O)c2ccccc2F)cn1	5.0	104.0	-3.1	99.0	-2.2	x	x	x	x
COCCNC(=S)N/N=C(\C)c1ccc(-n2ccnc2)cc1	6.0	103.0	-2.4	101.0	67.2*	1.1	1.5	0.4*	81.7*
CCN1CCN(c2nn3c(=O)c4ccccc4nc3c3ccccc23)CC1	7.0	108.0	-2.0	105.0	18.2*	-2.1	4.5	-1.6	30.1*
CN(C)c1cccc(C(=O)OCc2cc(=O)oc3cc(O)ccc23)c1	6.0	114.0	-3.2	109.0	31.8*	-0.7	33.6*	-4.1	26.5*
Fc1ccccc1-c1n[nH]c(=S)n1CC1CCCO1 (stereo not drawn)	-7.0	94.0	-2.5	99.0	35.2*	-3.5	60.6*	-5.8	44.3*
COCCCNC(=O)CCc1nc(-c2ccccc2Cl)no1	3.0	106.0	0.1	101.0	1.1	x	x	x	x
CC(=O)N1CCN(S(=O)(=O)c2ccc(C)cc2)C1c1ccc(N(C)C)cc1 (stereo not drawn)	-7.0	89.0	-3.2	89.0	30.7*	-2.8	50.9*	-3.8	37.0*
O=C(Nc1ccccc1F)C1CCN(C(=O)Cc2ccccc2)CC1	8.0	114.0	0.2	106.0	-3.2	x	x	x	x
CCCCC(=O)Nc1ccc2oc(-c3cccnc3)nc2c1	-4.0	99.0	-2.5	98.0	-2.6	x	x	x	x
Cc1ccc(NC(=O)c2cccc(OCc3c(C)noc3C)c2)cc1	4.0	104.0	-1.7	103.0	-0.2	x	x	x	x
Cc1ccc(CSc2ccc3nnc(-c4ccccn4)n3n2)cc1	-11.0	87.0	-3.1	92.0	21.2*	-3.6	-3.1	-5.7	34.0*
CCCN(CCC)CCCNC(=O)c1cn(CCOC)c(=O)c2c1c1ccccc1n2C	4.0	104.0	-3.2	101.0	0.7	x	x	x	x
C=CCn1c(C2CC2)n[nH]c1=S	1.0	103.0	-2.4	106.0	15.2*	-3.1	36.5*	-6.9	23.1*
CC(c1ccccc1)C1C(C#N)=C(N)SC(N)=C1C#N (stereo not drawn)	10.0	109.0	0.7	108.0	-0.8	x	x	x	x
O=C1/C(=C/c2cccnc2)SC(=S)N1c1ccccc1	11.0	105.0	-1.9	104.0	0.2	x	x	x	x
SMILES	MEKK2mut PB1 HTS	MEKK2 WT-MEK5	IMP-1 inh-1	MEKK3 PB1 HTS	VIM-2 inhibitor	IMP-1 inh-2	VIM-2 FRET ctr	TEM-1 inh	VIM-2 confirm 2
O=C(O)C1CCN(C(=O)COc2ccc3c4c(c(=O)oc3c2)CCC4)CC1	2.0	105.0	-1.7	108.0	1.7	x	x	x	x
COc1ccc2ccccc2c1C(O)c1nccn1C (stereo not drawn)	-4.0	88.0	0.5	86.0	12.6*	-0.4	-1.6	-1.3	11.2*
COC(=O)COc1ccc(S(=O)(=O)NCc2ccc3c(c2)OCO3)cc1	3.0	99.0	-4.5	101.0	-1.3	x	x	x	x
CCOC(=O)N1CCN(C(=O)c2cn(C)c3ccc(S(=O)(=O)N4CCC(C)CC4)cc3c2=O)CC1	-2.0	99.0	-1.6	96.0	-1.1	x	x	x	x
Cc1ccc(S(=O)(=O)N2CCN(CC(=O)Nc3ccc(N4CCOCC4)cc3)CC2)cc1C	33.0	111.0	-2.0	108.0	-2.7	x	x	x	x
COc1cc(-c2nn3c(-c4ccccc4)nnc3s2)cc(OC)c1OC	-8.0	86.0	-3.0	91.0	18.1*	-2.4	38.5*	-5.4	36.5*
NC(=O)C(CCC(=O)c1ccc(Br)cc1)S(=O)(=O)c1ccccc1 (stereo not drawn)	-5.0	96.0	-2.0	104.0	-3.5	x	x	x	x
ClC(Cl)(Cl)c1nc(N/N=C/c2ccncc2)c2ccccc2n1	-2.0	97.0	-3.7	102.0	34.0*	-2.9	-4.1	-5.6	64.8*
Cn1c2ccccc2c(=O)c2cc(C#Cc3ccccn3)ccc21	-5.0	95.0	-3.0	101.0	13.8*	-2.2	-8.2	-5.2	16.6*
O=C(NC(=S)Nc1nc(-c2ccc(Br)cc2)cs1)c1ccco1	-3.0	92.0	-2.3	100.0	-4.7	x	x	x	x
COc1ccccc1-c1nc(C#N)c(NCCCn2ccnc2)o1	-6.0	97.0	-0.7	97.0	18.4*	-3.5	-6.4	-5.0	34.5*
Cc1ccc(C(c2c(C)nn(-c3ccccc3)c2N)c2c(C)nn(-c3ccccc3)c2N)cc1	-1.0	96.0	-2.3	99.0	-2.5	x	x	x	x
C=CCNC(=S)N/N=C(\C)c1ccc(-n2ccnc2)cc1	-1.0	97.0	-1.0	100.0	66.4*	-2.8	-7.0	-7.7	80.4*
O=C(COc1ccc2c3c(c(=O)oc2c1)CCCC3)NCc1ccncc1	-1.0	102.0	-1.0	102.0	35.0*	-0.7	1.6	3.2*	46.8*
CSc1nnc2c3cc(F)ccc3n(C)c2n1	5.0	111.0	-3.1	107.0	13.8*	-2.2	-0.1	-4.5	24.3*
